17 molecules from ChEMBL document CHEMBL1126685, “Bronchodilator activity of xanthine derivatives substituted with functional groups at the 1- or 7-position” (J Med Chem, 1993) can be followed below.

For test [1], the target named is Adenosine A2 receptor (guinea pig). The experiment in a line: Binding affinity against adenosine A2 receptor of striatal membrane using [3H]CGS-21680 as a radioligand.
The target in test [2] is cyclic AMP phosphodiesterase (guinea pig). The experiment in a line: Inhibition of cyclic AMP-phosphodiesterase ( PDE) in the supernatant of tracheal muscle homogenate.
A further test addresses T1, Adenosine receptor A1 (Cavia porcellus, UniProt P47745).
T1 sequence (P47745 whole entry): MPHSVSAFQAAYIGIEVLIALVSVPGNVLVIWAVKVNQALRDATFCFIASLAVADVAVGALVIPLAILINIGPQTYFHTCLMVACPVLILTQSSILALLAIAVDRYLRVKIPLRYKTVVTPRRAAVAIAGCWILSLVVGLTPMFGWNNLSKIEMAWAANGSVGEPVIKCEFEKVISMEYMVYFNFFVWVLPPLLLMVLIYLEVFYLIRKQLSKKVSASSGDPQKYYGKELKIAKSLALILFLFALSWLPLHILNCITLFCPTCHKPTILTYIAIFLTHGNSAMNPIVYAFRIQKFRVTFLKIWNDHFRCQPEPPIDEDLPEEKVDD
The experiment in a line: Binding affinity against adenosine A1 receptor of cerebral cortex using [3H]CPX as a radioligand. The test is classed as tissue-based.

Test [3] in a line: Bronchoselectivity expressed as ratio of stimulatory activity in the right atrium (EC15) to relaxant activity in the tracheal muscle (EC50). The test is classed as functional, Cardiac atrium.
For test [4], the species on record is Cavia porcellus. Put plainly: Effective concentration required in vitro for tracheal muscle (from male Hartley guinea pigs) relaxation. The format is functional. The note with it: Trachea. In short, it runs like this: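 Tracheal ring chains from male Hartley guinea pigs (300–500 g), 37 °C Krebs-Henseleit pH 7.4, 95% O2–5% CO2, 0.5 g tension, spontaneous tone; cumulative compound addition, isotonic recording.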

The species entered for test [5] is Cavia porcellus. The experiment in a line: Effective concentration required in vitro for heart stimulation (right atrium) in guinea pig. The test is classed as functional. The note with it: Cardiac atrium. In short, it runs like this: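 Isolated right atrium of male Hartley guinea pigs, 25 °C Krebs-Henseleit gassed 95% O2–5% CO2, 0.5 g tension; cumulative concentrations; beating rate via cardiometer triggered by isometric contraction. EC15 = concentration raising rate 15% above unstimulated; 3–5 experiments.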

By Ki is commonly meant the dissociation constant of the complex between target and ligand, obtained from inhibition or displacement. As a reminder, the EC50 is the concentration that produces a half-maximal response. Read a high EC50 as weaker potency.

`CCCn1c(=O)n(CCC#N)c(=O)c2[nH]cnc21`: the Ki in test [1] amounted to 162 µM; in test [2], 40.8 µM; on Adenosine receptor A1 it was 15.9 µM. Also, in test [3], the Selectivity stood at 2.5. Also, the EC50 in the test filed under Cavia porcellus [4] was 1.7 µM. In addition, the EC15 in the test listed under Cavia porcellus [5] was found to be 4.3 µM.

In turn, `CCCn1c(=O)n(CC)c(=O)c2[nH]cnc21` displayed a Ki in test [1] of 3.9 µM. Also, in test [3], the Selectivity came out at 4.7. Moreover, the EC50 in the test filed under Cavia porcellus [4] was determined as 1.3 µM. In the test listed under Cavia porcellus [5], this molecule had an EC15 of 6.1 µM.

`CCCn1c(=O)n(CC(N)=O)c(=O)c2[nH]cnc21` registered an inhibition constant (Ki) on Adenosine receptor A1 of 39.7 µM. This molecule also showed an EC50 in the test listed under Cavia porcellus [4] of over 100 µM. The EC15 in the test listed under Cavia porcellus [5] was over 100 µM.

Take `CCCn1c(=O)n(C)c(=O)c2c1ncn2CCCO`: the Ki in test [1] is over 200 µM; in test [2], 26.2 µM; at Adenosine receptor A1 it was 112 µM. In addition, the Selectivity in test [3] is given as 4.4. Further, the midpoint of the response in the test listed under Cavia porcellus [4], the EC50, lay at 22.6 µM. In the test listed under Cavia porcellus [5], this molecule registered an EC15 of over 100 µM.

For the molecule `CCCn1c(=O)n(CCOC)c(=O)c2[nH]cnc21`, the Ki in test [1] was 21.6 µM; in test [2], 8.2 µM; on Adenosine receptor A1 it was 2.5 µM. In addition, the Selectivity in test [3] was found to be 9. Moreover, in the test listed under Cavia porcellus [4], the response was half-maximal at 0.7 µM (EC50). The molecule further came in with an EC15 in the test filed under Cavia porcellus [5] of 6.3 µM.

For the molecule `CCCn1c(=O)n(C)c(=O)c2c1ncn2CCOC`, the Ki was determined as 58.7 µM in test [1], 72.7 µM in test [2] and 12.4 µM at Adenosine receptor A1. For the same molecule, the Selectivity in test [3] turned out to be 2.8. The molecule also gave an EC50 in the test listed under Cavia porcellus [4] of 36.1 µM. Besides, the EC15 in the test filed under Cavia porcellus [5] was over 100 µM.

As to `CCCn1c(=O)n(C)c(=O)c2c1ncn2CC(N)=O`, the Ki is over 200 µM in test [1], 119 µM in test [2] and over 200 µM on Adenosine receptor A1. The Selectivity in test [3] was 1. The molecule also yielded an EC50 in the test filed under Cavia porcellus [4] of over 100 µM. In addition, the EC15 in the test filed under Cavia porcellus [5] was over 100 µM.

In the case of `CCCn1c(=O)n(C)c(=O)c2c1ncn2CCC(C)=O`, the Ki was over 200 µM in test [1], 32.8 µM in test [2] and 30 µM on Adenosine receptor A1. Besides, in test [3], the Selectivity is on record as 8.2. The molecule further displayed an EC50 in the test filed under Cavia porcellus [4] of 12.2 µM. Besides, in the test filed under Cavia porcellus [5], the EC15 is over 100 µM.

With `CCCn1c(=O)n(C)c(=O)c2c1ncn2CC`, in the test listed under Cavia porcellus [5], the EC15 was over 100 µM.

For the molecule `CCCn1c(=O)n(C)c(=O)c2c1ncn2CC#N`, the results for the Ki (in test [1]; in test [2]; on Adenosine receptor A1) were 12.8 µM, 16.5 µM and 6.6 µM, respectively. Moreover, the Selectivity in test [3] is recorded as 2.8. In the test filed under Cavia porcellus [4], a half-maximal effect (EC50) was put at 35.3 µM. Besides, the EC15 in the test filed under Cavia porcellus [5] is over 100 µM.

On to `C=CCn1c(=O)c2[nH]cnc2n(CCC)c1=O`, for which the Ki in test [1] was determined as 11.8 µM; in test [2], 27.3 µM; on Adenosine receptor A1, 1.7 µM. Further, the Selectivity in test [3] stood at 3.4. Moreover, in the test listed under Cavia porcellus [4], a half-maximal effect (EC50) was put at 1.6 µM. The EC15 in the test listed under Cavia porcellus [5] was found to be 5.4 µM.

As to `CCCn1c(=O)n(C)c(=O)c2c1ncn2CCN(C)C`, the Ki in test [1] is over 200 µM; in test [2], 53 µM; at Adenosine receptor A1, over 200 µM. Moreover, the Selectivity in test [3] was determined as 1. Also, in the test listed under Cavia porcellus [4], the EC50 is over 100 µM. In addition, in the test listed under Cavia porcellus [5], the EC15 is over 100 µM.

Regarding `CCCn1c(=O)n(CCC(=O)O)c(=O)c2[nH]cnc21`, the Ki in test [1] is over 200 µM; in test [2], 60 µM; on Adenosine receptor A1, over 200 µM. In test [3], the Selectivity is recorded as 4.7. The same molecule displayed an EC50 in the test listed under Cavia porcellus [4] of 21.2 µM. The molecule also displayed an EC15 in the test listed under Cavia porcellus [5] of over 100 µM.

At Adenosine receptor A1, `CCCn1c(=O)n(C)c(=O)c2c1ncn2CC(=O)O` came in with a Ki of over 200 µM. The molecule also yielded an EC50 in the test listed under Cavia porcellus [4] of over 100 µM. In the test listed under Cavia porcellus [5], the EC15 is over 100 µM.

At Adenosine receptor A1, `CCCn1c(=O)n(CC#N)c(=O)c2[nH]cnc21` yielded a Ki of 2.1 µM. The EC50 in the test filed under Cavia porcellus [4] is 4.2 µM. The molecule also registered an EC15 in the test filed under Cavia porcellus [5] of 1.7 µM.

`CCCn1c(=O)n(C)c(=O)c2c1ncn2CCC(N)=O` yielded a Ki at Adenosine receptor A1 of over 200 µM. The molecule further came in with an EC50 in the test filed under Cavia porcellus [4] of over 100 µM. This molecule returned an EC15 in the test listed under Cavia porcellus [5] of over 100 µM.

Consider `C=CCn1cnc2c1c(=O)n(C)c(=O)n2CCC`, for which, at Adenosine receptor A1, affinity was put at a Ki of 15.4 µM. The same molecule came in with an EC50 in the test listed under Cavia porcellus [4] of 11.2 µM. Besides, in the test listed under Cavia porcellus [5], the EC15 worked out at 22.4 µM.
